Assay results from ChEMBL document CHEMBL1130097, “Synthesis and anti-HIV-1 activity of a series of 1-alkoxy-5-alkyl-6-(arylthio)uracils” (J Med Chem, 1997).

Legend:
[1] = test system: Human immunodeficiency virus 1; assay: Concentration required to achieve 50% protection of CEM-SS cells against the cytopathic effect of HIV-1.; format: functional, organism-based; details: Human immunodeficiency virus 1, CEM-SS
CEM-SS [2] = assay: Cytotoxic concentration required to reduce the viability of mock infected CEM-SS cells by 50%.; format: functional; details: Homo sapiens
[3] = (§1) Selectivity Index measured as ratio of CC50 to that of EC50.; format: functional, CCRF-CEM
[4] = Effective concentration for inhibition of HIV-1 replication in human peripheral Blood mononuclear cells.(PBMCs); format: functional
Procedure, shortened: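 PBMCs from healthy seronegative donors were isolated on Ficoll-Hypaque and stimulated 24 h with PHA (10 μg/mL). Cells at 1×10^6 cells/mL were infected with HIV-1 HTLV-IIIB at MOI 0.01, with 2-h adsorption followed by three washes. Culture was in RPMI 1640 with IL-2 (2 U/mL) and 10% FBS with compound at 37 °C, split 1:2 with fresh drug on days 4 and 8. On day 12, supernatant p24 was measured by ELISA in triplicate. […] Means of two independent experiments run in duplicate.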

[5] = Cytotoxic concentration for inhibition of HIV-1 replication in human peripheral Blood mononuclear cells.(PBMCs); format: functional
[6] = Selectivity Index measured as ratio of CC50 to that of EC50 in PBMCs; format: functional
Procedure, shortened: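 HIV-1 (HTLV-IIIB) in PHA-stimulated PBMCs from healthy seronegative donors. Cells were infected at MOI 0.01 for 2 h, washed, then grown with compound in RPMI 1640 with IL-2 and 10% FBS at 37 °C. Cultures were split 1:2 with fresh compound on days 4 and 8. p24 was read by ELISA on day 12. Cytotoxicity was measured by [3H]thymidine incorporation. SI = CC50/EC50, means of two independent experiments in duplicate.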

CCRF-CEM [7] = assay: Effective concentration for inhibition of […] replication in CEM cells.; format: functional, cell-based; details: Homo sapiens
CCRF-CEM [8] = assay: Cytotoxic concentration for inhibition of […] replication in CEM cells.; format: functional; details: Homo sapiens
CEM-SS [9] = assay: Cytotoxic concentration required to reduce the viability of mock infected CEM-SS by 50%.; format: functional; details: Homo sapiens
[10] = test system: Avian myeloblastosis virus; assay: Inhibitory effect on recombinant AMV reverse transcriptase; format: functional
Procedure, shortened: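 Recombinant RT (0.05 unit of HIV-1, AMV or Mo-MuLV) in 50 mM Tris-HCl pH 7.8, 50 mM KCl, 30 mM MgCl2, 1 mM DTT and 0.01% Triton X-100. Template poly r(A)d(T)12-18 (5.0 μg) with 0.5 μCi [3H]dTTP. Compound added in DMSO (final below 1%), 1 h at 37 °C. Reaction stopped with cold 20% TCA and precipitate counted. […] Means of at least three independent experiments run in duplicate.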

CEM-V [11] = assay: Cytotoxic concentration required to reduce the viability of mock-infected CEM-V cells by 50%; format: functional; details: Homo sapiens
[12] = as §1; format: functional
CEM-V [13] = assay: Inhibition of HIV-1 replication in CEM-V cells; format: functional, cell-based; details: Homo sapiens
[14] = test system: Avian myeloblastosis virus; assay: Inhibitory effect on recombinant AMV reverse transcriptase (Avian Myeloblastosis Virus, AMV); format: functional
Procedure, shortened: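 Recombinant RT (0.05 unit each of HIV-1, AMV or Mo-MuLV enzyme) in 50 mM Tris-HCl pH 7.8, 50 mM KCl, 30 mM MgCl2, 1 mM DTT, 0.01% Triton X-100, with poly r(A)d(T)12-18 template and [3H]dTTP. Compounds added from DMSO (final below 1%), 1 h at 37 °C. Stopped with cold 20% TCA; precipitate counted.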

SMILES	EC50 [1] [µM]	CC50 (CEM-SS [2]) [µM]	Selectivity index [3]	other results
Cc1cc(C)cc(Sc2c(C3CC3)c(=O)[nH]c(=O)n2OCc2ccccc2)c1	15.9	> 200	>13	–
CCCOn1c(Sc2cc(C)cc(C)c2)c(CCC)c(=O)[nH]c1=O	2.57	45	18	–
Cc1cccc(Sc2c(C(C)C)c(=O)[nH]c(=O)n2OCCCO)c1	4.7	118	28	–
Cc1cn([C@H]2C[C@H](N=[N+]=[N-])[C@@H](CO)O2)c(=O)[nH]c1=O [ZIDOVUDINE]	0.0045	> 1	>220	EC50 [4]: 0.009 µM; CC50 [5]: 149 µM; Selectivity index [6]: 16556
CCCOn1c(Sc2ccccc2)c(C(C)C)c(=O)[nH]c1=O	6.75	75	11	–
Cc1c(Sc2ccccc2)n(COCCO)c(=O)[nH]c1=O [HEPT]	–	–	48	EC50 (CCRF-CEM [7]): 8.3 µM; CC50 (CCRF-CEM [8]): 400 µM
CCCOn1c(Sc2ccc(C)cc2)c(C(C)C)c(=O)[nH]c1=O	–	–	–	CC50 (CEM-SS [9]): 69 µM
CCCOn1c(Sc2cc(C)cc(C)c2)c(C)c(=O)[nH]c1=O	0.93	64	69	–
Cc1cc(C)cc(Sc2c(C(C)C)c(=O)[nH]c(=O)n2OCCc2ccccc2)c1	0.49	15	31	–
Cc1cc(C)cc(Sc2c(C)c(=O)[nH]c(=O)n2OCCCO)c1	5.55	140	25	–
CCCOn1c(Sc2cc(C)cc(C)c2)c(C(C)C)c(=O)[nH]c1=O	0.064	–	–	IC50 [10]: > 100 µM; CC50 (CEM-SS [9]): 33 µM; EC50 [4]: 0.15 µM; CC50 [5]: 70 µM
COCCOn1c(Sc2cc(C)cc(C)c2)c(C(C)C)c(=O)[nH]c1=O	0.43	96	223	–
Cc1cc(C)cc(Sc2c(C(C)C)c(=O)[nH]c(=O)n2OCc2ccccc2)c1	8.45	24	2.8	–
O=c1[nH]cnc2c1ncn2[C@H]1CC[C@@H](CO)O1 [DIDANOSINE]	–	–	–	CC50 (CEM-V [11]): > 10 µM; Selectivity index [12]: > 3.6; EC50 (CEM-V [13]): 2.8 µM
Cc1cc(C)cc(Sc2c(C(C)C)c(=O)[nH]c(=O)n2OCCOc2ccccc2)c1	0.46	16	35	–
CCCc1c(Sc2cc(C)cc(C)c2)n(OCCc2ccccc2)c(=O)[nH]c1=O	0.7	29	41	–
Cc1cc(C)cc(Sc2c(C)c(=O)[nH]c(=O)n2OCc2ccccc2)c1	10.1	> 200	>20	–
CC(C)c1c(Sc2cc(F)cc(F)c2)n(OCCCO)c(=O)[nH]c1=O	7.52	150	20	–
Cc1cccc(CCOn2c(Sc3cc(C)cc(C)c3)c(C(C)C)c(=O)[nH]c2=O)c1	0.84	13	15	–
O=C(O)P(=O)(O)O [FOSCARNET SODIUM]	–	–	–	IC50 [14]: 9.31 µM
CCCOn1c(Sc2cccc(C)c2)c(C(C)C)c(=O)[nH]c1=O	0.98	40	41	–

SMILES	EC50 [1] [µM]	CC50 (CEM-SS [2]) [µM]	Selectivity index [3]	other results
Cc1cc(C)cc(Sc2c(C)c(=O)[nH]c(=O)n2OCCc2ccccc2)c1	3.08	–	>39	CC50 (CEM-SS [9]): > 121 µM
CCCOn1c(Sc2cc(F)cc(F)c2)c(C(C)C)c(=O)[nH]c1=O	2.39	> 200	>84	–
CCCOn1c(Sc2cc(C)cc(C)c2)c(CC)c(=O)[nH]c1=O	0.35	54	154	–
CCc1c(Sc2cc(C)cc(C)c2)n(OCc2ccccc2)c(=O)[nH]c1=O	5.77	> 200	>35	–
CCCCOn1c(Sc2cc(C)cc(C)c2)c(C(C)C)c(=O)[nH]c1=O	0.42	30	71	–
CCc1c(Sc2cc(C)cc(C)c2)n(OCCCO)c(=O)[nH]c1=O	0.54	123	228	–
CCCCOn1c(Sc2cc(C)cc(C)c2)c(CC)c(=O)[nH]c1=O	0.97	40	41	–
CC(C)c1c(Sc2cccc(F)c2)n(OCCCO)c(=O)[nH]c1=O	–	3.4	–	–
Cc1cc(C)cc(Sc2c(C3CC3)c(=O)[nH]c(=O)n2OCCCO)c1	15.1	128	8.5	–
CCCOn1c(Sc2ccccc2C)c(C(C)C)c(=O)[nH]c1=O	13.9	41	2.9	–
CCCOn1c(Sc2cccc(F)c2)c(C(C)C)c(=O)[nH]c1=O	1.9	72	38	–
CCCc1c(Sc2cc(C)cc(C)c2)n(OCc2ccccc2)c(=O)[nH]c1=O	10.3	114	11	–
Cc1cc(C)cc(Sc2c(C3CC3)c(=O)[nH]c(=O)n2OCCc2ccccc2)c1	6.03	43	7.1	–
Nc1ccn([C@H]2CC[C@@H](CO)O2)c(=O)n1 [ZALCITABINE]	0.19	> 10	>53	–
Cc1cc(C)cc(Sc2c(C(C)C)c(=O)[nH]c(=O)n2OCCCO)c1	0.19	75	395	–
CCCc1c(Sc2cc(C)cc(C)c2)n(OCCCO)c(=O)[nH]c1=O	8.22	107	13	–
CCCOn1c(Sc2cc(C)cc(C)c2)c(C2CC2)c(=O)[nH]c1=O	6.12	30	4.9	–
CCc1c(Sc2cc(C)cc(C)c2)n(OCCOC)c(=O)[nH]c1=O	1.97	136	69	–
CC(C)c1c(Sc2ccccc2)n(OCCCO)c(=O)[nH]c1=O	19	170	8.9	–
CCc1c(Sc2cc(C)cc(C)c2)n(OCCc2ccccc2)c(=O)[nH]c1=O	0.46	36	78	–
